The results in this text go back to publication PMC2804977 (Biochemical and biophysical research communications, 2009).

Assay [1] addresses T1, 15F3 of Fn (Rattus norvegicus, UniProt P04937).
T1 sequence (P04937 2193-2286 limits assumed): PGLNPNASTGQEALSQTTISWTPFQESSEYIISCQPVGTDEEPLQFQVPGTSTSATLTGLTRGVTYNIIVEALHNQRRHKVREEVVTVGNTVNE
The assay is described as follows: Intrinsic Trp fluorescence quenching titration of 15F3. The assay is classed as binding. The method, boiled down:
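Titration of the rat Fn 15th type III module (1 μM) with varied test peptide concentrations; intrinsic Trp emission spectra recorded after 5 min. Intensity at 350 nm was fitted to derive KD. Data were corrected for dilution and inner-filter effect.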

In assay [2] the target is T1, 15F3 of Fn. The experiment in a line: Stopped-flow binding kinetics with 15F3. The settings on record: 25 °C. An outline of the steps:
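Rat Fn 15th type III module (1 μM) in PBS was rapidly mixed with test peptide (25–400 μM, at least 25-fold excess for pseudo-first-order conditions). Trp emission above 320 nm (295 nm excitation, 320 nm cut-off filter) was recorded at 25 °C, 1000 points per trace. Averaged traces were fitted single-exponentially for kobs; kobs versus peptide concentration gave kon and koff. Three experiments were averaged.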

As to LIPAD, the “affinity for 15F3” value in assay [1] is listed as “moderate affinity”. For the same substance, the “binding kinetics to 15F3” value in assay [2] is “slow binding kinetics”.
